Published values pooled from the literature.
Target: Serine/threonine-protein kinase ICK (CILK1, Homo sapiens, UniProt Q9UPZ9)
Sequence (Q9UPZ9 1-632, as in one of the studies): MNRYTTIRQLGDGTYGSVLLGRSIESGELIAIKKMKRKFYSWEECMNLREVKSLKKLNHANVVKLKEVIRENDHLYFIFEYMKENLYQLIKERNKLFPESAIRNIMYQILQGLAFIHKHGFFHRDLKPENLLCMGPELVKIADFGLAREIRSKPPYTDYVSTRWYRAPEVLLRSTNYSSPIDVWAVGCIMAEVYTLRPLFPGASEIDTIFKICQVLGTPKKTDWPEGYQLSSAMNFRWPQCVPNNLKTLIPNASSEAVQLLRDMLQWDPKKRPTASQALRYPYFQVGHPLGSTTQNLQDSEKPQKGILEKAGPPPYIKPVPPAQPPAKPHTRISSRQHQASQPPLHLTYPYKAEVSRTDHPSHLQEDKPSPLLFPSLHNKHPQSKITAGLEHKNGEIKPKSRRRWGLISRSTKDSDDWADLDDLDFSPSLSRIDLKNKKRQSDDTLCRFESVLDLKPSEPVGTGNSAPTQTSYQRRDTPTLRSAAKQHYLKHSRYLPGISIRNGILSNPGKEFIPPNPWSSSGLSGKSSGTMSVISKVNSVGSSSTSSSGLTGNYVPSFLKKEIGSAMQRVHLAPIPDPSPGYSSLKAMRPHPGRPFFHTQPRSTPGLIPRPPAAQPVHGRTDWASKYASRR

SMILES	assay	conditions	remaining binding
C=CC(=O)N1CCC(C(=O)NCC(=O)N2CCN(c3nc(-c4cnc(N)nc4C(F)F)nc(N4CCOCC4)n3)CC2)CC1	binding, competition with immobilised ligand	1 µM	95%
CN(c1nccc(-c2cnn3ncccc23)n1)C1CC1	binding	1 µM	100%
CNCc1ccccc1-c1csc([C@H](C)Nc2nc(C)nc3cc(OC)c(OC)cc23)c1	cell-free assay, competition with immobilised ligand	1 µM	86%
O=C(Nc1c[nH]nc1C(=O)NC1CCNCC1)c1cc(F)cc(F)c1	binding, competition with immobilised ligand	1 µM	84%
O=C(Nc1cccnn1)N1CCC(=Cc2cccc(Oc3ccc(C(F)(F)F)cn3)c2)CC1	cell-free assay, competition with immobilised ligand	1 µM	91%
Cc1cnn2ncc(-c3ccnc(N(C)C)n3)c2c1	binding	1 µM	82%
CCN1CCN(Cc2ccc(C(=O)Nc3ccc(C)c(Oc4ccc5c(c4)CC(=O)N5)c3)cc2C(F)(F)F)CC1	binding, competition with immobilised ligand	1 µM	100%
CN(C)c1nccc(-c2cnn3ncccc23)n1	binding	1 µM	91%
C[C@@H](c1ccc(-n2cnc3c(N)ncnc32)cc1)N1CCc2nn(C)c(Cc3ccccc3)c2C1=O	binding, competition with immobilised ligand	0.1 µM	48%
Cc1c(NC(=O)c2cc(C(N)=O)nc3cc(F)ccc23)c(C(F)(F)F)nn1Cc1ccc(C(C)(C)C)cc1	cell-free assay, competition with immobilised ligand	1 µM	61%
CC1CCCN1c1nccc(-c2cnn3ncccc23)n1 (stereo not drawn)	binding	1 µM	100%
COc1cnc(Nc2cccc(S(N)(=O)=O)c2)nc1N1CCN(c2ccccc2)C(=O)C1	binding, competition with immobilised ligand	1 µM	75%
O=C(NCCCN1CCOCC1)c1ccc(Nc2ncc(Cl)c(-c3ccc(Cl)s3)n2)cc1	binding, competition with immobilised ligand	1 µM	62%
Nc1cnc(N2CCc3cc(S(=O)(=O)Nc4c(F)cc(Cl)cc4F)cc(N4CCCC4=O)c32)nc1	cell-free assay, competition with immobilised ligand	1 µM	80%
Cc1cnc(Nc2ccc(C(=O)N3CCC(N4CCCC4)CC3)cc2)nc1-c1cc2ccccc2s1	binding, competition with immobilised ligand	1 µM	64%
CN(CCCC(F)(F)F)c1nccc(-c2cnn3ncccc23)n1	binding	1 µM	100%
COc1cccc(CNC(=O)c2nc3scc(COCc4ccc(C(=O)O)cc4)c3c(=O)[nH]2)c1	cell-free assay, competition with immobilised ligand	1 µM	66.1%
C[C@@H]1CCN(c2nccc(-c3cnn4ncccc34)n2)C1	binding	1 µM	58%
O=C(Nc1cccnn1)N1CC(C/C=C/c2cncc(Oc3ccc(C(F)(F)F)cn3)n2)C1	cell-free assay, competition with immobilised ligand	1 µM	80%
Nc1ncc2c(n1)-c1c([nH]c3ccc(C#CC4CC4)cc13)CCCC2	binding, competition with immobilised ligand	1 µM	98%
O=C(c1ccc(Nc2ncc(Cl)c(-c3cc4ccccc4s3)n2)cc1)N1CCC(N2CCCC2)CC1	binding, competition with immobilised ligand	1 µM	57%
